Compound activity as filed in PubChem.
A selection: hits, their analogues and other compounds. The true share with any hit is near 2.6%.
SENP8 block-1: inhibitors of human SENP8 protease | inhibition, % at 20 µM | Q96LD8 | recombinant SENP8, Nedd8 substrate fluorescence | 360,000 compounds, 0.64% hits; in the data active = inhibition mostly above about 40%, no sharp cut-off; inactive = mostly below about 27%
SENP8 block-2: SENP8 protease inhibition; Q96LD8; purified SENP8, Z-RLRGG-aminoluciferin cleavage, luminescence; inhibition, % at 10 µM; 330,000 compounds, 1.2% hits; in the data active = inhibition above about 50%
SENP1 FRET inh: inhibitors of human SENP1 SUMO protease catalytic domain | recombinant SENP1 catalytic domain, CyPet-SUMO1-YPet FRET cleavage | AID 624204 | Q9P0U3 | inhibition, % at 10 µM | 360,000 compounds, 0.21% hits;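 active = inhibition at least 30% at 10 µM, raw YFP signal under a set limit, fluorescence ratio 0.5 to 1.5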;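 also: 0% = enzyme with DMSO and 100% = no enzyme wells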
Target sequence (Q9P0U3 419-644 limits assumed): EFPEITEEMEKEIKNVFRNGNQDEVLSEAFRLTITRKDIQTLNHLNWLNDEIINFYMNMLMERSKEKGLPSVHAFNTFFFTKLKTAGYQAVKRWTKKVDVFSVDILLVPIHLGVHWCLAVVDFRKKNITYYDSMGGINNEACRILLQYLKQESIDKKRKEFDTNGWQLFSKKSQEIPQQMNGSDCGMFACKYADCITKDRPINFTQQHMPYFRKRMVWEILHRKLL
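Material: hSENP1 catalytic domain, recombinant; medium: Tris pH 8 with BME, BSA, NP40 and catalase; compound: single concentration of 10 µM compound, 0.5% DMSO final; technique: FRET read of cyan and yellow fluorescence; timing: 50 min enzyme reaction, room temperature, light-protected; reagent: SFCypet-SUMO1-SFYpet substrate at 25 nM; control set: no-enzyme low, enzyme-DMSO high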
SENP7 block: inhibitors of human SENP7 protease; recombinant SENP7, Z-RLRGG-aminoluciferin luminescence, 40 min; inhibition, % at 5 µM; 330,000 compounds, 1.5% hits; AID 434973;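 active = inhibition above about 50% at the single test dose, limit read from the data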;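 also: plate controls were DMSO with enzyme for no effect and no enzyme buffer wells for full effect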
Target sequence (Q9BQF6 706-1050 limits assumed): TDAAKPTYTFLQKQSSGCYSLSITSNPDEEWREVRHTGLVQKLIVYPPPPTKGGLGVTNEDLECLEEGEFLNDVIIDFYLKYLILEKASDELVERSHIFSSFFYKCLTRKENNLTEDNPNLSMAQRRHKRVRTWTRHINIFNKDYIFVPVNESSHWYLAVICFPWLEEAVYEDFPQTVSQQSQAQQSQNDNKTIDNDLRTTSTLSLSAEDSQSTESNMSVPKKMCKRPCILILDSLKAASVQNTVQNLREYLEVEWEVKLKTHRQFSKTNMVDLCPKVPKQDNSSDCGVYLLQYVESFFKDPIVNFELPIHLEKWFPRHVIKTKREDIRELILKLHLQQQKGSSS
Platelet DG rel: modulates dense granule release in human platelets; human platelet-rich plasma, SFLLRN dense granule ATP release, luminescence; inhibition, %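 (compounds screened at 7.5 µM in platelet-rich plasma)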; 300,000 compounds, 0.22% hits;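 active = mean replicate score, as percent of positive control, at or above 50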
SENP6 inh: inhibitors of human SENP6 protease; Recombinant SENP6 catalytic domain, aminoluciferin luminescence; 330,000 compounds, 1.8% hits; inhibition, % at 10 µM; Q9GZR1;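 active = inhibition above about 50% at the single tested dose, limit read from the data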;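 also: plate controls were DMSO wells with enzyme for no effect and DMSO wells lacking enzyme for full effect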
SENP8 conf: SENP8 (human) inhibition, single concentration confirmation; shares compounds with SENP8 block-1; purified SENP8, Nedd8-AMC/pro-Nedd8 cleavage fluorescence, 30 min; inhibition, % at 25 µM; 1,400 compounds, 15% hits; AID 624319; in the data active = inhibition mostly above about 39%, no sharp cut-off; inactive = mostly below about 34%
* hit, by the source's call; nt = not tested or not shown.

SMILES	SENP8 block-1	SENP8 block-2	SENP1 FRET inh	SENP7 block	Platelet DG rel	SENP6 inh	SENP8 conf
CCOC(=O)C1=C(O)C(=O)N(c2ccccc2)C1c1cccc([N+](=O)[O-])c1 (stereo not given)	40*	7	-3	-1	-2	-22	27
Cc1cccc(OCc2nc3ccccc3n2C)c1	23	-3	-3	29	-2	45	nt
CCN1C(C)=CC(=O)[C@@H](O)[C@H]1c1ccccc1Br	-4	nt	2	nt	nt	nt	nt
Cc1ccc(C(=O)NCC(=O)OCC(=O)N2CCCc3ccccc32)cc1	55*	3	0	2	-3	-15	-3
COc1ccc(NC(=O)Nc2nnc(-c3cccs3)s2)cc1	-134	2	-3	5	1	-4	nt
Cc1cc(O)c(C(C)C)cc1N=Cc1cc([N+](=O)[O-])ccc1O	73*	-1	-1	14	-17	25	21
CCN(CC)c1ccc(NC2CC(=O)N(CCc3ccc(OC)cc3)C2=O)cc1 (stereo not given)	74*	5	-14	5	-3	3	41
COc1cc(O)c2c(=O)cc(-c3ccccc3)oc2c1	53*	-10	2	2	-5	-11	5
O=C1c2c(O)cc(O)cc2O[C@H](c2ccc(O)cc2)[C@H]1O	62*	-16	1	1	1	-13	21
COC(=O)C[C@H]1CC[C@@H](NC(=O)Nc2c(C)noc2C)[C@@H](CO)O1	18	nt	-1	nt	nt	nt	nt
O=C1Nc2c(Cl)cc(Cl)cc2C1=O	22	nt	-2	nt	nt	nt	nt
COC(=O)C(N)CCCCN (stereo not given)	43*	5	2	5	-1	-8	5
O=C(O)CCC1OC(=O)C(O)=C1c1ccccc1 (stereo not given)	40*	-3	-3	5	0	-3	7
COc1ccc(-c2cc(C(F)(F)F)c3c(=O)n(-c4ccccc4)[nH]c3n2)cc1	41*	23	3	4	2	46	32
Cc1ccc(NNC(N)=S)cc1Cl	60*	-7	2	-5	4	-2	17
CCN(CC)C(c1ccc(F)cc1)c1nnnn1CC1CCCO1 (stereo not given)	45*	7	2	0	-23	-1	-13
CC1=NN(c2ccc(C)cc2C)C(=O)C1C(c1ccccc1O)C1C(=O)N(c2ccc(C)cc2C)N=C1C (stereo not given)	58*	15	4	27	31	44	57*
O=C(Nc1cccc(NC(=O)c2ccc(Cl)cc2)n1)c1ccc(Cl)cc1	13	-8	0	-2	0	-10	nt
CC1(C(=O)NCc2ccccc2)CN(S(C)(=O)=O)CC(=O)N1C1CC1 (stereo not given)	15	nt	0	nt	nt	nt	nt
CCOc1ccc(N(CC(=O)NCc2ccccc2)S(C)(=O)=O)cc1	48*	2	-1	11	10	-11	28
O=C(NCCC1CCCCN1S(=O)(=O)c1ccccc1)C(=O)NCc1cccnc1 (stereo not given)	17	2	2	4	0	1	nt
O=C(Oc1ccccc1[N+](=O)[O-])c1cccnc1	46*	-2	1	0	4	-1	12
CCSc1ccc([C@@H]2[C@H]3C(=O)N(C)C(=O)[C@H]3[C@]3(C(=O)OC)CCCCN23)cc1OC	-58	-1	-34	1	nt	-9	nt
CC[C@]12c3[nH]c4ccc(Cl)cc4c3CCN1C(=O)[C@@H](CC(=O)NC/C=C(\C)CCC=C(C)C)C[C@@H]2C(=O)N1CCN(C(=O)c2ccco2)CC1	-1	nt	-3	7	nt	nt	nt
CN(C)c1ccc(NC(=S)c2ccc3ccccc3n2)cc1	42*	-12	22	-14	10	5	18
SMILES	SENP8 block-1	SENP8 block-2	SENP1 FRET inh	SENP7 block	Platelet DG rel	SENP6 inh	SENP8 conf
CCCCn1c(SCC(=O)NNC(=O)c2ccccc2)n[nH]c1=O	10	4	-2	0	nt	8	nt
Cc1cc(C)cc(Nc2ccc([N+](=O)[O-])nc2[N+](=O)[O-])c1	41*	1	0	2	2	7	15
CCCN(C(=O)COC(=O)C12CCC(=O)N1c1ccccc1S2)c1c(N)n(Cc2ccccc2)c(=O)[nH]c1=O (stereo not given)	-1	-7	-1	15	3	-16	nt
Clc1ss/c(=N\c2ccccn2)c1Cl	49*	-3	-2	13	10	15	29
CCc1nnc(N/N=C/c2ccc(N3CCC(C)CC3)c([N+](=O)[O-])c2)n1N	62*	0	2	19	-5	-17	43*
Cc1ccc(C)c(Nc2c([N+](=O)[O-])ccc3nonc23)c1	45*	-8	4	-15	-1	-12	18
O=C(Nc1ccc(N2CCN(C(=O)c3ccccc3)CC2)cc1)c1ccc([N+](=O)[O-])o1	51*	nt	1	nt	-1	nt	31
C/C(=N\OC(=O)c1ccc(F)cc1)c1sc(-c2ccc(Cl)cc2)nc1C	-413	-1	0	3	-1	-20	nt
CCOC(=O)C1=CCN(S(=O)(=O)c2cccc(Cl)c2)C1c1ccc(F)cc1 (stereo not given)	14	nt	2	nt	nt	nt	nt
CS(=O)(=O)Nc1cccc(C2=NN(C(=O)c3ccccc3Cl)C(c3ccccc3O)C2)c1 (stereo not given)	21	-3	-1	-1	-1	-12	nt
N/C(=N\OC(=O)c1cccc2ccccc12)c1cccnc1	-238	7	3	8	-4	14	nt
CN(C(=S)Nc1ccc(Oc2ccccc2)cc1)c1ccc(O)cc1	46*	nt	-22	nt	-12	nt	15
COc1ccc(CNC(=O)C[C@H]2C[C@H](C(=O)N3CCCCC3)[C@@]3(C)c4[nH]c5cc(CCC(=O)N(C)C)ccc5c4CCN3C2=O)cc1OC	5	nt	-3	4	nt	nt	nt
O=c1ccc(Br)c[nH]1	42*	10	2	14	2	11	22
O=c1oc2ccccc2nc1/C=C(O)/C=C/c1ccc(F)cc1	47*	-4	-17	5	8	2	-3
CC(C)=C(NC(=O)c1ccccc1Cl)C(=O)NCCc1nc2ccccc2[nH]1	13	nt	1	nt	nt	nt	nt
O=C1C(Cl)=C(N2CCN(Cc3ccccc3)CC2)C(=O)N1c1ccccc1	48*	-4	8	-4	-4	-12	11
CC(C)=CCc1cc([C@@H]2COc3c(ccc4c3C=CC(C)(C)O4)C2)c(O)cc1O	48*	-1	-4	4	6	-9	24
CCC(CO)Oc1cc(NCc2cccc(C)c2)c2ncn(C(C)C)c2c1 (stereo not given)	42*	3	1	10	nt	-5	54*
Cc1cccc(N2C(=O)Cc3ccccc3C2=O)c1	82*	20	-3	24	-5	31	43
CC(=O)C1CCC2C3CCC4=CC(=O)C=CC4(C)C3C(=O)CC12C (stereo not given)	5	nt	3	nt	nt	nt	nt
Cc1cc(SCc2ccc(Br)cc2)nc(=O)[nH]1	-1	1	-11	6	4	-4	nt
Cc1[nH][nH]c(=O)c1C(c1ccc(-c2ccccc2C(=O)O)o1)c1c(C)[nH][nH]c1=O	49*	nt	1	nt	2	nt	38*
